This note sets out measurements from ChEMBL document CHEMBL1128248, “C-9 and N-substituted analogs of cis-(3aR)-(-)-2,3,3a,4,5,9b-hexahydro-3- propyl-1H-benz[e]indole-9-carboxamide: 5-HT1A receptor agonists with various degrees of metabolic stability” (J Med Chem, 1995).

Series [1] has as its target T1, 5-hydroxytryptamine receptor 1A (Rattus norvegicus, UniProt P19327).
T1 sequence (P19327 whole entry): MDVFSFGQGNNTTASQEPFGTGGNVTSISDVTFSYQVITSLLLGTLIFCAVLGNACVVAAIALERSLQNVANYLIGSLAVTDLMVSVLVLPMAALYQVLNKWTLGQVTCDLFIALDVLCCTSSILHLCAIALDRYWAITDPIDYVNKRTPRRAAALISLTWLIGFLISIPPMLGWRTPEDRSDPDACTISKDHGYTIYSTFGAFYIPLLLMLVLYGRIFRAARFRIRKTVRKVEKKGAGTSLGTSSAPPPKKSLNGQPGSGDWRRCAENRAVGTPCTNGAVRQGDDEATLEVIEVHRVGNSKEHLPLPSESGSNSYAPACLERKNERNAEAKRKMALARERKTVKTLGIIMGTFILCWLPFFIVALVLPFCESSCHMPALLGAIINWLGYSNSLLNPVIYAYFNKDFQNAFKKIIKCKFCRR
The series is described as follows: In vitro displacement of radioactively labeled ligand [3H]8-OH-DPAT from 5-hydroxytryptamine 1A receptor site in CHO cells. The class given is cell-based.

For another series, the target named is D(2) dopamine receptor (Rattus norvegicus, UniProt P61169). The series is described as follows: Displacement of [3H]U-86170 from Dopamine receptor D2. In a few lines: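 Competition binding at cloned D2 receptors expressed in CHO-K1 cells, using the agonist [3H]U86170 (62 Ci/mmol, 2 nM) against 11 dilutions of test compound. IC50 was fitted to a one-site model by nonlinear least squares. Ki was obtained with the Cheng–Prusoff equation.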
D(2) dopamine receptor, sequence (P61169 whole entry): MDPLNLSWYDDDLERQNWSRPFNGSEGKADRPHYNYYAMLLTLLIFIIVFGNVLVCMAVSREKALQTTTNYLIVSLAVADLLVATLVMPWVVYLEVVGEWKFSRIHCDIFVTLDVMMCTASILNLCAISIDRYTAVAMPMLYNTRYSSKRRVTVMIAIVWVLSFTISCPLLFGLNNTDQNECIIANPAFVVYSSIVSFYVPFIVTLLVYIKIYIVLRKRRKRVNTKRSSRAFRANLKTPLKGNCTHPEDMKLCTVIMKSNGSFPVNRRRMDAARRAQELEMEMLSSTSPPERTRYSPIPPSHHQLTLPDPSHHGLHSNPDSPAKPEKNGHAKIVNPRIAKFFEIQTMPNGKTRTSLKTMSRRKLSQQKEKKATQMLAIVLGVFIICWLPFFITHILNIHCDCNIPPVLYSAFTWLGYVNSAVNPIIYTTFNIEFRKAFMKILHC

Series [2] has as its system Rattus norvegicus. In words: In vivo effects on DA (dopamine) synthesis in corps striatum was reported after subcutaneous administration to reserpinized rats; inactive at a dose of 50. It counts as functional, organism-based. In a few lines:
(§1)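 Male Sprague–Dawley rats (200–300 g) given reserpine 5 mg/kg sc 18 h before; compounds sc in neck region, 5 mL/kg. DOPA accumulation in striatum or cortex measured by HPLC with electrochemical detection.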

Series [3] concerns Rattus norvegicus. In words: in vivo effects on DA (dopamine) synthesis in cortex was reported after subcutaneous administration to reserpinized rats; inactive at a dose of 50. The class given is functional, organism-based. In a few lines: as §1
Series [4] deals with Rattus norvegicus. In words: postsynaptic effects was assessed by the increase in the locomotor activity (reversal of reserpine induced hypokinesia) during a 30 min period after subcutaneous administration using photocell motility meters at the dose of 10(micro M/kg). It counts as ADME, organism-based. The note with it: in vivo, sc, 0.5 h. In a few lines: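 Male Sprague–Dawley rats got reserpine 5 mg/kg sc in the neck 18 h before testing. Compound was given sc in the neck (5 mL/kg), and rats were placed singly in photocell motility meters. Accumulated counts were recorded over 30 min, mean ± SEM, n = 4, with Student's t test against reserpinized controls. Testing ran 9 a.m.–1 p.m.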

The subject of series [5] is Rattus norvegicus. In words: (§2) 5-HTP accumulation in limbic system was determined in vivo. The class given is functional. In a few lines: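 Male Sprague–Dawley rats (200–300 g), pretreated with reserpine 5 mg/kg sc 18 h before. Test drug given sc. 5-HTP measured in limbic brain tissue by HPLC with electrochemical detection. Dose–response curves were built from four to six dose levels (n = 4) for each substance and brain area. ED50 reported in μmol/kg sc.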

Series [6] is filed under the species Rattus norvegicus. The series is described as follows: (§3) In vitro metabolic stability of the test compound was evaluated after incubation in the presence of freshly isolated rat hepatocytes. The class given is ADME, Hepatocyte. In a few lines:
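Rat hepatocytes were prepared by a modified collagenase perfusion method. Each compound was incubated at three concentrations in suspension at 5 million cells/mL. Initial rates were analysed by direct linear plot to give apparent Vmax and Km, and CLint = Vmax/Km. Rates were measured by HPLC and expressed relative to a reference compound incubated at the same time.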

In series [7] the test system is Rattus norvegicus. The series is described as §2. It counts as functional. In a few lines: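 Male Sprague–Dawley rats (200–300 g) pretreated with reserpine 5 mg/kg sc 18 h beforehand; test drug given sc in neck, 5 mL/kg, neutral pH. 5-HTP in limbic system measured by HPLC with electrochemical detection.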
The source holds these as a separate data set.

Series [8] relates to Rattus norvegicus. The series is described as follows: in vivo effects on DA (dopamine) synthesis in cortex was reported after subcutaneous administration to reserpinized rats. It counts as functional, organism-based.
The subject of series [9] is Rattus norvegicus. The series is described as follows: postsynaptic effects was assessed by the increase in the locomotor activity (reversal of reserpine induced hypokinesia) during a 30 min period after subcutaneous administration using photocell motility meters at the dose of 0.2 (mic roM/kg). It counts as functional. In a few lines: (§4)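 Reserpine 5 mg/kg sc was given 18 h before testing to male Sprague–Dawley rats. Test drug was given sc in the neck, and rats were placed singly in photocell motility meters. Accumulated counts were recorded over 30 min (mean, n = 4), with gross behaviour observed throughout. Student's t test was applied.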

Series [10] relates to Rattus norvegicus. The series is described as follows: In vivo effects on DA (dopamine) synthesis in corps striatum was reported after subcutaneous administration to reserpinized rats; I = inactive at highest dose 45 umol/kg. The class given is functional, organism-based.
The species named for series [11] is Rattus norvegicus. The description is as §3. On the set-up: reference not given here. The class given is functional, Hepatocyte. In a few lines:
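Rat hepatocytes were isolated by modified collagenase perfusion and incubated as suspensions (5 million cells/mL) with each compound at three concentrations. Parent loss was followed by HPLC. Initial rates gave apparent Vmax and Km by direct linear plot, with CLint = Vmax/Km. Stability is expressed relative to a reference compound incubated at the same time.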

The test system of series [12] is Rattus norvegicus. In words: postsynaptic effects was assessed by the increase in the locomotor activity (reversal of reserpine induced hypokinesia) during a 30 min period after subcutaneous administration using photocell motility meters at the dose of 0.8(micr oM/kg). It counts as ADME, organism-based. The note with it: in vivo, sc, 0.5 h. In a few lines:
as §4

The subject of series [13] is Rattus norvegicus. The series is described as follows: in vivo effects on DA (dopamine) synthesis in cortex was reported after subcutaneous administration to reserpinized rats; inactive at a dose of 2.1. The class given is functional, organism-based.
Series [14] has as its system Rattus norvegicus. The series is described as follows: In vivo effects on DA (dopamine) synthesis in corps striatum was reported after subcutaneous administration to reserpinized rats; inactive at a dose of 2.1. The class given is functional, organism-based.
Series [15] relates to Rattus norvegicus. In words: postsynaptic effects was assessed by the increase in the locomotor activity (reversal of reserpine induced hypokinesia) during a 30 min period after subcutaneous administration using photocell motility meters at the dose of 3.1(micr oM/kg). The class given is ADME, organism-based. The note with it: in vivo, sc, 0.5 h. In a few lines:
as §4

For series [16], the system named is Rattus norvegicus. The series is described as follows: in vivo effects on DA (dopamine) synthesis in cortex was reported after subcutaneous administration to reserpinized rats; inactive at a dose of 3.1. The class given is functional, organism-based.
Series [17] concerns Rattus norvegicus. In words: In vivo effects on DA (dopamine) synthesis in corps striatum was reported after subcutaneous administration to reserpinized rats; inactive at a dose of 3.1. The class given is functional, organism-based.

SMILES strings stand for the structures. Activity calls are given as the source filed them. No cut-off for these calls is given here. Some results are limits rather than exact numbers.

In the case of `CCCNC(=O)c1cccc2c1[C@@H]1CCN(CCC)[C@@H]1CC2`, the Ki in [1] was 52 nM; on D(2) dopamine receptor, over 1000 nM. Further, the ED50 entry in the series with Rattus norvegicus [2] and in the series with Rattus norvegicus [3] was “inactive” in each case. For the same compound, the Locomotor activity with Rattus norvegicus [4] is recorded as 58. This compound also came in with an ED50 in the series with Rattus norvegicus [5] of 4 µmol/kg.
Turning to `CCCN(CCC)C1CCc2cccc(O)c2C1` (stereo unspecified) [8-OH-DPAT], in the series filed under Rattus norvegicus [6], the Metabolic stability is reported as 0.16. Further, the affinity on D(2) dopamine receptor, expressed as Ki, was 86 nM. This compound showed an ED50 with Rattus norvegicus [7] of 0.052 µmol/kg. For the same compound, the ED50 result with Rattus norvegicus [8] and in the series on Rattus norvegicus [10] was “inactive” throughout. Also, the Locomotor activity in the series with Rattus norvegicus [9] is recorded as 66.
Consider `CCCN1CC[C@H]2c3c(cccc3C(C)=O)CC[C@H]21`, for which the Ki in series [1] is 0.4 nM; on D(2) dopamine receptor, 91 nM. Moreover, in the series listed under Rattus norvegicus [11], the Metabolic stability is listed as 0.13. The Locomotor activity in the series on Rattus norvegicus [12] is recorded as 115. The compound also had an ED50 in the series on Rattus norvegicus [5] of 0.0125 µmol/kg. Also, the ED50 result in the series on Rattus norvegicus [13] and in the series on Rattus norvegicus [14] was “inactive” throughout.
For the compound `CCCC(=O)c1cccc2c1[C@@H]1CCN(CCC)[C@@H]1CC2`, the Ki in series [1] came to 0.7 nM; at D(2) dopamine receptor, 22 nM. Also, the Metabolic stability in the series filed under Rattus norvegicus [11] was determined as 0.05. Further, in the series with Rattus norvegicus [15], the Locomotor activity is given as 631. The compound also showed an ED50 with Rattus norvegicus [5] of 0.26 µmol/kg. Besides, the ED50 result in the series with Rattus norvegicus [16] and in the series with Rattus norvegicus [17] was “inactive” throughout.

What is called Ki is the dissociation constant of the complex between target and ligand, obtained from inhibition or displacement. In general, ED50 refers to the dose at which the effect has come halfway, by size or by number of responders.
